According to PMC10238757 (Pharmacology Research & Perspectives, 2023):
Read-outs that look alike come from different tables or passages of the source. Marks after values point to notes of the source that are not given here.

Assays:
[1] = system: healthy participants; experiment: Safety and tolerability, relative bioavailability and food effect; type: in vivo, human
In short: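 AEs in healthy participants given oral test compound or placebo, recorded with grade and relation to treatment. Laboratory analyses, clinical parameters and suicidality were also monitored. Observation ran 360 h after dosing. Summaries were descriptive, with no formal statistics; parts 1–2 blinded and placebo-controlled, part 3 open-label.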

[2] = system: dogs; experiment: Dose ranging and good laboratory practice toxicology studies in dogs; type: in vivo
[3] = system: healthy participants; conditions: for Abdominal pain, n occurrences (% of cohort) / All-cause AEs Grade 2, n occurrences (% of cohort) / All-cause AEs Grade 3/4, n occurrences (% of cohort) / All-cause AEs, n occurrences (% of cohort) / Constipation, n occurrences (% of cohort) / Diarrhea, n occurrences (% of cohort) / Drug-related AEs Grade 2, n occurrences (% of cohort) / Drug-related AEs Grade 3/4, n occurrences (% of cohort) / Drug-related AEs, n occurrences (% of cohort) / Headache, n occurrences (% of cohort) / MDSD, n occurrences (% of cohort): N=6

C=C(C)[C@@H]1CC[C@]2(NCCN3CCS(=O)(=O)CC3)CC[C@]3(C)[C@H](CC[C@@H]4[C@@]5(C)CC=C(C6=CC[C@@](COc7ncccc7C#N)(C(=O)O)CC6)C(C)(C)[C@@H]5CC[C@]43C)[C@@H]12 [GSK'937]
No deaths or SAEs occurred: deaths or SAEs ([1]; part 3) | deaths or SAEs ([3]; SAD)
0: Drug-related AEs, n occurrences (% of cohort) ([1]; 100 mg tablet fed, N=17) | MDSD, n occurrences (% of cohort) ([1]; 100 mg tablet fed, N=17) | All-cause AEs Grade 2, n occurrences (% of cohort) ([3]; SAD 10 mg) | All-cause AEs Grade 3/4, n occurrences (% of cohort) ([3]; SAD 10 mg) | Constipation, n occurrences (% of cohort) ([3]; SAD 10 mg) | Diarrhea, n occurrences (% of cohort) ([3]; SAD 10 mg) | Drug-related AEs Grade 2, n occurrences (% of cohort) ([3]; SAD 10 mg) | Drug-related AEs Grade 3/4, n occurrences (% of cohort) ([3]; SAD 10 mg) | MDSD, n occurrences (% of cohort) ([3]; SAD 10 mg) | Abdominal pain, n occurrences (% of cohort) ([3]; SAD 30 mg) | All-cause AEs Grade 3/4, n occurrences (% of cohort) ([3]; SAD 30 mg) | Diarrhea, n occurrences (% of cohort) ([3]; SAD 30 mg) | Drug-related AEs Grade 3/4, n occurrences (% of cohort) ([3]; SAD 30 mg) | Headache, n occurrences (% of cohort) ([3]; SAD 30 mg) | Abdominal pain, n occurrences (% of cohort) ([3]; SAD 80 mg) | All-cause AEs Grade 2, n occurrences (% of cohort) ([3]; SAD 80 mg) | All-cause AEs Grade 3/4, n occurrences (% of cohort) ([3]; SAD 80 mg) | Constipation, n occurrences (% of cohort) ([3]; SAD 80 mg) | Diarrhea, n occurrences (% of cohort) ([3]; SAD 80 mg) | Drug-related AEs Grade 2, n occurrences (% of cohort) ([3]; SAD 80 mg) | Drug-related AEs Grade 3/4, n occurrences (% of cohort) ([3]; SAD 80 mg) | MDSD, n occurrences (% of cohort) ([3]; SAD 80 mg) | All-cause AEs Grade 3/4, n occurrences (% of cohort) ([3]; SAD 320 mg) | Constipation, n occurrences (% of cohort) ([3]; SAD 320 mg) | Drug-related AEs Grade 2, n occurrences (% of cohort) ([3]; SAD 320 mg) | Drug-related AEs Grade 3/4, n occurrences (% of cohort) ([3]; SAD 320 mg) | Headache, n occurrences (% of cohort) ([3]; SAD 320 mg) | MDSD, n occurrences (% of cohort) ([3]; SAD 320 mg) | All-cause AEs Grade 3/4, n occurrences (% of cohort) ([3]; SAD 640 mg) | Drug-related AEs Grade 3/4, n occurrences (% of cohort) ([3]; SAD 640 mg) | Headache, n occurrences (% of cohort) ([3]; SAD 640 mg) | Abdominal pain, n occurrences (% of cohort) ([3]; SAD 800 mg) | All-cause AEs Grade 3/4, n occurrences (% of cohort) ([3]; SAD 800 mg) | Constipation, n occurrences (% of cohort) ([3]; SAD 800 mg) | Drug-related AEs Grade 3/4, n occurrences (% of cohort) ([3]; SAD 800 mg) | Headache, n occurrences (% of cohort) ([3]; SAD 800 mg)
4 (17): Drug-related AEs, n occurrences (% of cohort) ([3]; SAD 320 mg)
No significant changes: changes in laboratory analyses, clinical parameters, or suicidality ([1]; part 3)
1 (17): Abdominal pain, n occurrences (% of cohort) ([3]; SAD 10 mg) | Headache, n occurrences (% of cohort) ([3]; SAD 10 mg) | All-cause AEs Grade 2, n occurrences (% of cohort) ([3]; SAD 30 mg) | Drug-related AEs Grade 2, n occurrences (% of cohort) ([3]; SAD 30 mg) | Drug-related AEs, n occurrences (% of cohort) ([3]; SAD 30 mg) | MDSD, n occurrences (% of cohort) ([3]; SAD 30 mg) | Drug-related AEs, n occurrences (% of cohort) ([3]; SAD 80 mg) | Headache, n occurrences (% of cohort) ([3]; SAD 80 mg) | Abdominal pain, n occurrences (% of cohort) ([3]; SAD 320 mg) | All-cause AEs Grade 2, n occurrences (% of cohort) ([3]; SAD 320 mg) | Diarrhea, n occurrences (% of cohort) ([3]; SAD 320 mg) | Abdominal pain, n occurrences (% of cohort) ([3]; SAD 640 mg) | Constipation, n occurrences (% of cohort) ([3]; SAD 640 mg) | Diarrhea, n occurrences (% of cohort) ([3]; SAD 640 mg) | All-cause AEs Grade 2, n occurrences (% of cohort) ([3]; SAD 800 mg) | Drug-related AEs Grade 2, n occurrences (% of cohort) ([3]; SAD 800 mg) | MDSD, n occurrences (% of cohort) ([3]; SAD 800 mg)
4 (33): All-cause AEs, n occurrences (% of cohort) ([3]; SAD 800 mg)
4 (67): MDSD, n occurrences (% of cohort) ([3]; SAD 640 mg)
2 (17): All-cause AEs Grade 2, n occurrences (% of cohort) ([3]; SAD 640 mg) | Drug-related AEs Grade 2, n occurrences (% of cohort) ([3]; SAD 640 mg) | Drug-related AEs, n occurrences (% of cohort) ([3]; SAD 640 mg)
3 mg/kg: lowest observed adverse effect level [2]
5 (50): All-cause AEs, n occurrences (% of cohort) ([3]; SAD 30 mg)
3 (17): All-cause AEs, n occurrences (% of cohort) ([3]; SAD 10 mg) | Drug-related AEs, n occurrences (% of cohort) ([3]; SAD 10 mg)
2 (33): Constipation, n occurrences (% of cohort) ([3]; SAD 30 mg) | Diarrhea, n occurrences (% of cohort) ([3]; SAD 800 mg) | Drug-related AEs, n occurrences (% of cohort) ([3]; SAD 800 mg)
4 (50) ^f: All-cause AEs, n occurrences (% of cohort) ([3]; SAD 80 mg)
None: AEs considered drug- or treatment-related ([1]; part 3)
5 (33): All-cause AEs, n occurrences (% of cohort) ([3]; SAD 320 mg)
2 (12): Headache, n occurrences (% of cohort) ([1]; 100 mg tablet fed, N=17)
7: participants reporting AEs, n of 17 ([1]; part 3 (41%))
8 (67): All-cause AEs, n occurrences (% of cohort) ([3]; SAD 640 mg)
